pIC50: −log10 of the molar value. ≈ marks a conversion by molar mass, not a printed value.

In ChEMBL document CHEMBL1821639, “Exploring Left-Hand-Side substitutions in the benzoxazinone series of 4-amino-piperidine bacterial type IIa topoisomerase inhibitors” (Bioorg Med Chem Lett, 2011) one finds logD, IC50 and MIC data, which are given here for nine molecules.

A short description of data set [1]: Lipophilicity, log D of the compound by shake flask method using LC-MS analysis. The format is physicochemical. The settings on record: octanol/water. An outline of the steps: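 Shake-flask partitioning, experimental, with LC–MS quantitation.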
The target of data set [2] is Voltage-gated inwardly rectifying potassium channel KCNH2 (Homo sapiens, UniProt Q12809). Briefly: Inhibition of human ERG by electrophysiological assay.
Chain of Voltage-gated inwardly rectifying potassium channel KCNH2 (Q12809 whole entry): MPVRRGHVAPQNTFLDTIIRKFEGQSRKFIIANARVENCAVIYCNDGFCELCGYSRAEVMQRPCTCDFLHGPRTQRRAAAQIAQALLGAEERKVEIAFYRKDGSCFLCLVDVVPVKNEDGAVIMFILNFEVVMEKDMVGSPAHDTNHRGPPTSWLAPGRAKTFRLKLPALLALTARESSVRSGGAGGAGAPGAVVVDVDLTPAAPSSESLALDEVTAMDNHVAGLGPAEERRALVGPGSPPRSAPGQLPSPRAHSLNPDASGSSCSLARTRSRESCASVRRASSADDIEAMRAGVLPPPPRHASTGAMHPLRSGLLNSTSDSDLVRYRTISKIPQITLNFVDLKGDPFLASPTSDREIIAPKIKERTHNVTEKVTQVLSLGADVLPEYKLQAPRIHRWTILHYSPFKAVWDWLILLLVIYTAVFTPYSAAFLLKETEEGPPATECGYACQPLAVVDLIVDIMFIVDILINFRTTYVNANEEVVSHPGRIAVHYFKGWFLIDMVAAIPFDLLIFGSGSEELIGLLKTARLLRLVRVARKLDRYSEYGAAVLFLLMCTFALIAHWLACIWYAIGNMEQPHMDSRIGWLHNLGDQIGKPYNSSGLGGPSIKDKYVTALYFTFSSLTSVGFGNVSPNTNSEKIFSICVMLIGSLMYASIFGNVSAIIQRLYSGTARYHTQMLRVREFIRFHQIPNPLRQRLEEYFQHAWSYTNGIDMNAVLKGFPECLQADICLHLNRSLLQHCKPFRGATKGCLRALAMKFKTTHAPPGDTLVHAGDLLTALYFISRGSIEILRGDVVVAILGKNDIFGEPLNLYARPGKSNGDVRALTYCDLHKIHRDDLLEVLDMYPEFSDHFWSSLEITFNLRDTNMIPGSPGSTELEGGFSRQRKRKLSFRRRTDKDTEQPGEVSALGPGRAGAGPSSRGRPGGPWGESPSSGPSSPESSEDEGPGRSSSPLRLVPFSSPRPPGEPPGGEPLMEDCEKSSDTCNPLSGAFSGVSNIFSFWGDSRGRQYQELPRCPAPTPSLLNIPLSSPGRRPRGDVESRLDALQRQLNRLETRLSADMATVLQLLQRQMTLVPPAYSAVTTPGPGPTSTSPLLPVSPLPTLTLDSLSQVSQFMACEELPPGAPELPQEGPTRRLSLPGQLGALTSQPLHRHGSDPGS
The next data set has as its system Staphylococcus aureus. In words: Antibacterial activity against Staphylococcus aureus after 24 hrs by CLSI method. The format is functional. An outline of the steps:
(§1)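 Broth dilution per CLSI; compounds in DMSO, 10 doubling dilutions. Organisms grown overnight on agar, suspended in suitable liquid medium to 0.5 McFarland, then diluted 1 in 10 for final inoculum.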

The subject of another data set is Streptococcus pneumoniae. Briefly: Antibacterial activity against Streptococcus pneumoniae after 24 hrs by CLSI method. It counts as functional. An outline of the steps: as §1
The test system of the next data set is Streptococcus pyogenes. In words: Antibacterial activity against Streptococcus pyogenes after 24 hrs by CLSI method. The format is functional. An outline of the steps:
as §1

In the next data set the test system is Haemophilus influenzae. In words: Antibacterial activity against Haemophilus influenzae after 24 hrs by CLSI method. The format is functional. The method, boiled down:
as §1

A further data set has as its system Moraxella catarrhalis. In words: Antibacterial activity against Moraxella catarrhalis after 24 hrs by CLSI method. The format is functional. The method, boiled down: as §1
The test system of another data set is Pseudomonas aeruginosa. Briefly: Antibacterial activity against Pseudomonas aeruginosa after 24 hrs by CLSI method. It counts as functional. The method, boiled down:
as §1

Data set [3] relates to Escherichia coli. In words: Antibacterial activity against Escherichia coli after 24 hrs by CLSI method. It counts as functional. An outline of the steps: as §1
For data set [4], the system named is Escherichia coli. In words: Antibacterial activity against TolC-deficient Escherichia coli after 24 hrs by CLSI method. It counts as functional. An outline of the steps: as §1
The next data set deals with Klebsiella pneumoniae. Briefly: Antibacterial activity against Klebsiella pneumoniae after 24 hrs by CLSI method. The format is functional. An outline of the steps: as §1
A short description of data set [5]: Inhibition of ParC in reconstituted Escherichia coli ParC/ParE assessed as ParE ATPase activity after 24 hrs by ammonium molybdate/malachite green method.
Data set [6] can be described thus: Inhibition of Escherichia coli DNA gyrase supercoiling activity.

For the molecule `O=C1COc2ccc(CNC3CCN(CCN4C(=O)COc5ccc(NC(=O)C(F)(F)F)cc54)CC3)nc2N1`, in data set [1], the logD (usually lipophilicity at a set pH, counting ionised and neutral species) was found to be 0.2. In [2], the pIC50 (usually the IC50 on a negative log10 scale, so that one unit is a factor of ten) was less than 4.00. Further, the MIC against Staphylococcus aureus is more than 16.1 µM; against Streptococcus pneumoniae, more than 16.1 µM; against Streptococcus pyogenes, more than 16.1 µM; in the data set with Haemophilus influenzae, 16.1 µM (≈ 8.83 µg/mL); against Moraxella catarrhalis it was 16.1 µM (≈ 8.83 µg/mL); in the data set with Pseudomonas aeruginosa it was more than 16.1 µM. The figures for the MIC against Escherichia coli [3], in the data set with Escherichia coli [4] and against Klebsiella pneumoniae were more than 16.1 µM, 8.1 µM (≈ 4.44 µg/mL) and more than 16.1 µM, respectively.

For the molecule `O=C1COc2ccc(CNC3CCN(CCN4C(=O)COc5ccc(C(=O)O)cc54)CC3)nc2N1`, the logD in data set [1] is -1.6. For the same molecule, the MIC with Staphylococcus aureus, in the data set on Streptococcus pneumoniae, with Streptococcus pyogenes, against Haemophilus influenzae, in the data set with Moraxella catarrhalis and against Pseudomonas aeruginosa was more than 13.5 µM in each case. In addition, the results for the MIC in the data set on Escherichia coli [3], in the data set on Escherichia coli [4] and against Klebsiella pneumoniae were more than 13.5 µM, more than 12.7 µM and more than 13.5 µM, respectively. Also, the pIC50 in [5] was 5.33.

`O=C1COc2ccc(CNC3CCN(CCN4C(=O)COc5ccc(-c6ccco6)cc54)CC3)nc2N1` displayed a logD in [1] of 2.2. In addition, the MIC came out at 0.5 µM (≈ 0.252 µg/mL) with Staphylococcus aureus; 0.5 µM (≈ 0.252 µg/mL) with Streptococcus pneumoniae; 2 µM (≈ 1.01 µg/mL) against Streptococcus pyogenes; 0.3 µM (≈ 0.151 µg/mL) against Haemophilus influenzae; 0.06 µM (≈ 0.0302 µg/mL) in the data set with Moraxella catarrhalis; 15.9 µM (≈ 8.01 µg/mL) in the data set on Pseudomonas aeruginosa. The MIC in the data set on Escherichia coli [3] was determined as 2 µM (≈ 1.01 µg/mL); against Escherichia coli [4], 0.06 µM (≈ 0.0302 µg/mL); with Klebsiella pneumoniae it was 15.9 µM (≈ 8.01 µg/mL). Also, the pIC50 in data set [5] is 7.74.

`COc1ccc2c(c1)N(CCN1CCC(NCc3ccc4c(n3)NC(=O)CO4)CC1)C(=O)CO2`: in [1], the logD turned out to be 0.9. Also, the MIC is 0.3 µM (≈ 0.14 µg/mL) against Staphylococcus aureus; 1.1 µM (≈ 0.514 µg/mL) in the data set on Streptococcus pneumoniae; 0.1 µM (≈ 0.0468 µg/mL) against Haemophilus influenzae; 0.1 µM (≈ 0.0468 µg/mL) with Moraxella catarrhalis; 8.6 µM (≈ 4.02 µg/mL) in the data set with Pseudomonas aeruginosa; 0.5 µM (≈ 0.234 µg/mL) against Escherichia coli [3]. For the same molecule, the MIC in the data set with Escherichia coli [4] worked out at 0.1 µM (≈ 0.0468 µg/mL). In addition, the pIC50 in data set [6] was 8.30.

`O=C1COc2ccc(CNC3CCN(CCN4C(=O)COc5ccc(F)cc54)CC3)nc2N1` had a logD in data set [1] of 0.9. The MIC came to 0.6 µM (≈ 0.273 µg/mL) in the data set on Staphylococcus aureus; 1.1 µM (≈ 0.501 µg/mL) in the data set on Streptococcus pneumoniae; 0.5 µM (≈ 0.228 µg/mL) in the data set with Streptococcus pyogenes; 0.1 µM (≈ 0.0455 µg/mL) in the data set on Haemophilus influenzae; 6.2 µM (≈ 2.82 µg/mL) with Pseudomonas aeruginosa; 0.6 µM (≈ 0.273 µg/mL) in the data set on Escherichia coli [3]. Moreover, the MIC with Escherichia coli [4] was found to be 0.1 µM (≈ 0.0455 µg/mL).

Turning to `O=C1COc2ccc(CNC3CCN(CCN4C(=O)COc5ccc(OC(F)(F)F)cc54)CC3)nc2N1`, the logD in [1] amounted to 1.8. Also, the MIC came to 1 µM (≈ 0.521 µg/mL) against Staphylococcus aureus; 1 µM (≈ 0.521 µg/mL) in the data set with Streptococcus pneumoniae; 1 µM (≈ 0.521 µg/mL) with Streptococcus pyogenes; 0.1 µM (≈ 0.0521 µg/mL) in the data set on Haemophilus influenzae; 0.1 µM (≈ 0.0521 µg/mL) against Moraxella catarrhalis; 15.3 µM (≈ 7.98 µg/mL) in the data set with Pseudomonas aeruginosa. The results for the MIC against Escherichia coli [3] and in the data set on Escherichia coli [4] were 3.8 µM (≈ 1.98 µg/mL) and 0.1 µM (≈ 0.0521 µg/mL), respectively.

In data set [1], `O=C1COc2ccc(CNC3CCN(CCN4C(=O)COc5ccc(-n6cnnn6)cc54)CC3)nc2N1` gave a log distribution coefficient (logD) of -0.8. For the same molecule, the pIC50 in [2] was less than 4.00; in [5] it was 6.45. In addition, the MIC against Staphylococcus aureus, against Streptococcus pneumoniae, against Streptococcus pyogenes, in the data set with Haemophilus influenzae, against Moraxella catarrhalis and against Pseudomonas aeruginosa was more than 10.9 µM throughout. Moreover, the MIC against Escherichia coli [3], in the data set on Escherichia coli [4] and in the data set on Klebsiella pneumoniae was more than 10.9 µM throughout.

In data set [1], `O=C1COc2ccc(CNC3CCN(CCN4C(=O)COc5ccc(O)cc54)CC3)nc2N1` returned a logD of 0.5. Further, the MIC with Staphylococcus aureus amounted to 17.7 µM (≈ 8.03 µg/mL); in the data set on Streptococcus pneumoniae, 8.8 µM (≈ 3.99 µg/mL); with Streptococcus pyogenes, 1.1 µM (≈ 0.499 µg/mL); in the data set with Haemophilus influenzae it was 0.3 µM (≈ 0.136 µg/mL); against Moraxella catarrhalis, 0.1 µM (≈ 0.0453 µg/mL); against Pseudomonas aeruginosa it was 17.7 µM (≈ 8.03 µg/mL). Besides, the MIC is 4.4 µM (≈ 2 µg/mL) in the data set with Escherichia coli [3], 0.1 µM (≈ 0.0453 µg/mL) in the data set on Escherichia coli [4] and more than 17.7 µM against Klebsiella pneumoniae. Besides, the pIC50 in data set [5] was 7.44.

In the case of `CS(=O)(=O)c1ccc2c(c1)N(CCN1CCC(NCc3ccc4c(n3)NC(=O)CO4)CC1)C(=O)CO2`, in data set [1], the logD is -0.5. The MIC is more than 15.5 µM in the data set on Staphylococcus aureus; 15.5 µM (≈ 7.99 µg/mL) in the data set with Streptococcus pneumoniae; 15.5 µM (≈ 7.99 µg/mL) in the data set with Streptococcus pyogenes; 3.9 µM (≈ 2.01 µg/mL) against Haemophilus influenzae; 3.9 µM (≈ 2.01 µg/mL) against Moraxella catarrhalis; more than 15.5 µM against Pseudomonas aeruginosa. Further, the MIC is more than 15.5 µM with Escherichia coli [3] and 1 µM (≈ 0.516 µg/mL) with Escherichia coli [4].
